This is an account of results in publication PMC11310838 (RSC Advances, 2024).

Test [1] relates to MCF7 cell line. Briefly: Sulforhodamine B. The following applies: Homo sapiens, MCF7, 48 h; for IC50: read-out: IC50 (μM) ± SD MCF7; for inhibition at 100 µM: read-out: Percentage of cell growth inhibition at [100 μM] MCF7. Format: cell-based, human. The method, boiled down:
(§1)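 Carcinoma lines came from the National Cancer Institute, Cairo, and were grown as monolayers in DMEM with 10% FBS and 1% penicillin–streptomycin. Final DMSO was ≤0.1% (v/v). Cells were treated for 48 h either at a single 100 μM dose (% growth inhibition) or at 0, 6.25, 12.5, 25 and 50 μM. SRB staining was read at 570 nm as % viability. IC50 came from dose–response curve fitting.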

Test [2] concerns the target EGFR kinase (Homo sapiens, UniProt P00533). Briefly: EGFR kinase inhibitory assay. It counts as biochemical. The following applies: for % of EGFR inhibition: concentration not given, average of three replicates.
Test [3] concerns cancer cell lines (HCT116, HEPG2, MCF7). Briefly: SRB single-dose screen, summary over cancer cell lines. Format: cell-based. The following applies: Homo sapiens, 48 h, read-out: percentage of cell growth inhibition on the cancer cell lines. In outline:
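Human carcinoma lines grown as monolayers in DMEM with 10% FBS and 1% penicillin–streptomycin. Each test compound was applied once at 100 μM for 48 h, with final DMSO at most 0.1% (v/v) in control and treated wells. Growth was measured by sulforhodamine-B staining, with OD read at 570 nm. Percentage growth inhibition was calculated from viability relative to the untreated control.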

The test system of test [4] is HEPG2 cell line. Briefly: Sulforhodamine B. Format: cell-based, human. The following applies: Homo sapiens, HepG2, 48 h; for IC50: read-out: IC50 (μM) ± SD HEPG2; for inhibition at 100 µM: read-out: Percentage of cell growth inhibition at [100 μM] HEPG2. In outline: as §1
Test [5] deals with HDF cell line (Human Dermal Fibroblasts). Briefly: Sulforhodamine B. It counts as cell-based. The following applies: Homo sapiens, HDF, 48 h, read-out: Percentage of cell growth inhibition at [100 μM] HDF. The method, boiled down: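 Normal human dermal fibroblasts came from the National Cancer Institute, Cairo. Final DMSO was ≤0.1% (v/v). Cells were exposed to the test compound at a single 100 μM dose for 48 h. Growth inhibition was measured by the sulforhodamine-B method, with absorbance read at 570 nm and expressed as percentage of cell viability.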

In test [6] the test system is HCT116 cell line. Briefly: Sulforhodamine B. Format: cell-based, human. The following applies: for inhibition at 100 µM: read-out: Percentage of cell growth inhibition at [100 μM] HCT116. In outline: as §1
The test system of test [7] is HCT-116 cells. Briefly: Annexin V/PI staining flow cytometry. Particulars: HCT-116, treated at IC50 = 8.5 μM, 48 h. Format: cell-based, human. Background: In flow cytometry, cells or beads pass a laser one at a time.
In test [8] the test system is HCT-116 cells. Briefly: DNA content-flow cytometry cell cycle analysis. It counts as cell-based, human. The following applies: HCT-116, treated at IC50 = 8.5 μM, 48 h; control 3.77%.
Test [9] has as its system HCT-116 cells. Briefly: RT-PCR of apoptosis-related genes. It counts as cell-based, human. The following applies: HCT-116, IC50 = 8.5 μM, 48 h, untreated control = 1. In outline:
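HCT-116 cells were exposed to the test compound for 48 h, alongside untreated cells. Relative expression of apoptosis-related genes was measured by real-time PCR. Ct values were normalised to β-actin, and untreated control was set to fold change = 1. Data are the mean ± SD of 3 independent runs.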

Setting [10] is: Homo sapiens, HCT-116, 48 h, read-out: IC50 (μM) ± SD HCT116, 48 h treatment, SRB.

Read-outs that look alike come from different tables or passages of the source. Where only a bound is given, the exact number is not on record here.

Chain of EGFR kinase (P00533 25-1210): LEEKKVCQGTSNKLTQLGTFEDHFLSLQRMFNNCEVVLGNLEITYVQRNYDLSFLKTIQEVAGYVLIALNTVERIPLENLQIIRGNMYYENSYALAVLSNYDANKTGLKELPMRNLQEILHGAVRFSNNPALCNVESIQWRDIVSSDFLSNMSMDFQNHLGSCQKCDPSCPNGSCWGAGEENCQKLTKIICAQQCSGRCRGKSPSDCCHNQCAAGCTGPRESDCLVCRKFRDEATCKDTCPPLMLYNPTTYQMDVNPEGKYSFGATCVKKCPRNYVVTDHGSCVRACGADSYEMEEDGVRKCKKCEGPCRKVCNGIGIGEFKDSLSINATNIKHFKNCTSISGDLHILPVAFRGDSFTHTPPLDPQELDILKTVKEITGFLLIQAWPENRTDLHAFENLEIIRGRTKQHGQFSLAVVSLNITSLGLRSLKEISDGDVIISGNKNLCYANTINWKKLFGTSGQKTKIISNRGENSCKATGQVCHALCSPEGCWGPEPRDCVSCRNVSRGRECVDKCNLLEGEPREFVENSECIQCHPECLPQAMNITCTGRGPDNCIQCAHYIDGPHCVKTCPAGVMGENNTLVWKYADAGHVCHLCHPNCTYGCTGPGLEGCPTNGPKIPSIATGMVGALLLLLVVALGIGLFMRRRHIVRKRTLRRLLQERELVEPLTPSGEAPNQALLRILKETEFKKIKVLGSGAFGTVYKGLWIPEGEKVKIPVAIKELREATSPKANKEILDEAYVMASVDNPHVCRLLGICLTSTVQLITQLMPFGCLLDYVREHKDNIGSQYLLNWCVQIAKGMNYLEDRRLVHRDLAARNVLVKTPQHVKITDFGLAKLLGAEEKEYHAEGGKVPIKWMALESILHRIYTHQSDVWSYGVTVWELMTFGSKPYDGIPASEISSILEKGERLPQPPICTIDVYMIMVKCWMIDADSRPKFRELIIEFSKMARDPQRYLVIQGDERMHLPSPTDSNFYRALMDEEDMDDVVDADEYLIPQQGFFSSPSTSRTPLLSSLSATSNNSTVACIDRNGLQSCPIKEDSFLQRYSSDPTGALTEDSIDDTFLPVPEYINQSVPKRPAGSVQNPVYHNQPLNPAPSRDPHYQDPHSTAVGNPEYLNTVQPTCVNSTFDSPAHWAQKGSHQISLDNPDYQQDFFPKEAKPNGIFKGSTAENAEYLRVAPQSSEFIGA

What is called IC50 is the point on the concentration scale where inhibition reaches its midpoint. Broadly, the inhibition is the share of the control response that was lost under treatment. With `NC(=S)NN=Cc1ccccc1OCC(=O)N1CCN(C(=O)COc2ccccc2C=NNC(N)=S)CC1` [Compound 7b, 1,1′-(Piperazine-1,4-diyl)bis(2-(2-(2-carbamothioylhydrazono)methylphenoxy)ethanone)], the IC50 is 48.5 ± 4.8 µM in test [1], 0.0035 ± 0.0001 µM in test [2], 41.3 ± 3.9 µM in [4] and 20.7 ± 1.5 µM in [6] (setting [10]). Moreover, the inhibition at 100 µM is 88.9 ± 5.46% in test [1]; over 80% in test [3]; 89.1 ± 2.22% in [4]; 66.5 ± 11.5% in test [5]; 90.1 ± 3.41% in [6] (Homo sapiens, HCT-116, 48 h). Also, the “% of EGFR inhibition” value in [2] turned out to be 89.7 ± 2.8%.

For `Cc1nc(NN=Cc2ccc(OCC(=O)N3CCN(C(=O)COc4ccc(C=NNc5nc(C)c(N=Nc6ccccc6)s5)cc4)CC3)cc2)sc1N=Nc1ccccc1` [Compound 9a, 1,1′-(Piperazine-1,4-diyl)bis(2-(4-(((4-methyl-5-(phenylazo)thiazol-2-yl)hydrazono)methyl)-phenoxy)ethanone)], the IC50 worked out at 13.7 ± 2.3 µM in [1], 0.0121 ± 4e-05 µM in test [2], 23.8 ± 4 µM in [4] and 9.98 ± 2 µM in [6] (setting [10]). For the same compound, the inhibition at 100 µM is 85.9 ± 5.94% in test [1]; over 80% in [3]; 74.7 ± 4.49% in [4]; 18.2 ± 11.5% in test [5]; 81 ± 3.91% in [6] (Homo sapiens, HCT-116, 48 h). The “% of EGFR inhibition” value in test [2] was determined as 83.7 ± 1.4%.

With `Cc1ccc(N=Nc2sc(NN=Cc3ccc(OCC(=O)N4CCN(C(=O)COc5ccc(C=NNc6nc(C)c(N=Nc7ccc(C)cc7)s6)cc5)CC4)cc3)nc2C)cc1` [Compound 9b, 1,1′-(Piperazine-1,4-diyl)bis(2-(4-(((4-methyl-5-(4-tolylazo)thiazol-2-yl)hydrazono)methyl)-phenoxy)ethanone)], the IC50 in [1] worked out at 24.7 ± 3.6 µM; in [2] it was 0.0546 ± 0.0009 µM; in test [4], 26.5 ± 2.7 µM; in test [6] (setting [10]), 11.5 ± 2.5 µM. Moreover, the inhibition at 100 µM in test [1] is 89.5 ± 2.34%; in [3], over 80%; in test [4], 56.5 ± 4.93%; in test [5] it was 27.6 ± 25.1%; in test [6] (Homo sapiens, HCT-116, 48 h), 85.2 ± 2.11%. Besides, the “% of EGFR inhibition” value in test [2] is listed as 74.8 ± 1.6%.

In the case of `Cc1nc(NN=Cc2ccc(OCC(=O)N3CCN(C(=O)COc4ccc(C=NNc5nc(C)c(N=Nc6ccc([N+](=O)[O-])cc6)s5)cc4)CC3)cc2)sc1N=Nc1ccc([N+](=O)[O-])cc1` [Compound 9e, 1,1′-(Piperazine-1,4-diyl)bis(2-(4-(((4-methyl-5-(4-nitrophenylazo)thiazol-2-yl)hydrazono)methyl)-phenoxy)ethanone)], the IC50 in test [1] amounted to 22 ± 4.5 µM; in test [4], 32.2 ± 4.5 µM; in test [6] (setting [10]) it was 20.4 ± 3.4 µM. In addition, the inhibition at 100 µM is 84.6 ± 2.02% in test [1]; over 80% in [3]; 77.5 ± 7.73% in test [4]; 18.6 ± 32.1% in test [5]; 86.8 ± 2.09% in [6] (Homo sapiens, HCT-116, 48 h).

Regarding `Cc1nc(NN=Cc2ccccc2OCC(=O)N2CCN(C(=O)COc3ccccc3C=NNc3nc(C)c(N=Nc4ccc(Br)cc4)s3)CC2)sc1N=Nc1ccc(Br)cc1` [Compound 9i, 1,1′-(Piperazine-1,4-diyl)bis(2-(2-(((4-methyl-5-(4-bromophenylazo)thiazol-2-yl)hydrazono)-methyl)phenoxy)ethanone)], the IC50 in test [1] amounted to 13 ± 2.8 µM; in test [2] it was 0.0012 ± 5e-05 µM; in [4], 22 ± 2.9 µM; in test [6] (setting [10]), 8.5 µM; in test [6] (read-out: IC50 (μM) ± SD HCT116, 48 h treatment, SRB) it was 8.51 ± 2.5 µM. In addition, the inhibition at 100 µM in [1] is 89.9 ± 2.3%; in test [3], over 80%; in test [4] it was 91 ± 3.56%; in [5], 71.6 ± 17.3%; in test [6] (Homo sapiens, HCT-116, 48 h), 89.6 ± 5.3%. For the same compound, in test [7], the “induction of apoptotic cell death vs untreated control” value worked out at 4.16 fold. Also, the “induction of necrosis cell death vs untreated control” value in test [7] is 4.79 fold. The compound further returned an early apoptosis in test [7] (control 1.69%) of 0.54%. The compound further gave a late apoptosis in test [7] (control 2.36%) of 16.31%. For the same compound, the total apoptosis in test [7] (control 4.05%) is on record as 16.85%. In test [8], the “cell population at the P2 phase” value was 51.89%. Moreover, the “% of EGFR inhibition” value in [2] was determined as 97.5 ± 2.1%. Also, the “Bcl-2 expression fold change” value in test [9] (downregulated) amounted to 0.76 fold change. In addition, the P53 fold change in test [9] (upregulated) is recorded as 10.87 fold change. Further, in test [9] (upregulated), the “caspase-3 level fold change” value was 9.87 fold change. Further, in test [9] (upregulated), the “caspase-8 level fold change” value turned out to be 7.6 fold change. The “caspase-9 level fold change” value in test [9] (upregulated) worked out at 11.6 fold change.

For `O=C(COc1ccc(C=NN=c2sc(-c3ccc(Cl)cc3)nn2-c2ccccc2)cc1)N1CCN(C(=O)COc2ccc(C=NN=c3sc(-c4ccc(Cl)cc4)nn3-c3ccccc3)cc2)CC1` [Compound 13b, 1,1′-(Piperazine-1,4-diyl)bis(2-(4-(((5-(4-chlorophenyl)-3-phenyl-1,3,4-thiadiazol-2(3H)-ylidene)-hydrazono)methyl)phenoxy)ethanone)], the IC50 is 19.4 ± 3 µM in [1], 24.5 ± 4 µM in test [4] and 18.4 ± 4 µM in test [6] (setting [10]). Besides, the inhibition at 100 µM was 90.8 ± 1.39% in test [1]; over 80% in test [3]; 85.1 ± 3.16% in test [4]; 79.2 ± 3.71% in test [5]; 89.3 ± 2.83% in test [6] (Homo sapiens, HCT-116, 48 h).
